Data reported in ChEMBL document CHEMBL4308847, “Discovery, Structure-Activity Relationship, and Biological Characterization of a Novel Series of 6-((1 H-Pyrazolo[4,3- b]pyridin-3-yl)amino)-benzo[ d]isothiazole-3-carboxamides as Positive Allosteric Modulators of the Metabotropic Glutamate Receptor 4 (mGlu4)” (J Med Chem, 2018).
The source made the active and inactive calls. No cut-off for these calls is given here.

Experiments:
[1] = Plasma concentration in rat administered as iv cassette dose; format: ADME, organism-based; conditions: in vivo
Procedure, shortened: (§1)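 Cassette dosing in male Sprague-Dawley rats (~300 g, n = 1 per experiment), with carotid artery and jugular vein catheters. Animals acclimated about one week with food and water ad libitum. Plasma (ng/mL) and brain (ng/g) levels were measured and Kp calculated.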

[2] = target: T1, Metabotropic glutamate receptor 4 (Homo sapiens, UniProt Q14833); test: (§2) Positive allosteric modulation of human mGlu4 receptor expressed in CHO cells co-expressing Gqi5 assessed as increase in glutamate-induced calcium mobilization preincubated for 142 secs followed by EC20 glutamate addition and subsequent EC80 glutamate addition after 147 secs by Fluo-4-AM dye based fluorescence assay; format: functional, cell-based
T1 sequence (Q14833 whole entry): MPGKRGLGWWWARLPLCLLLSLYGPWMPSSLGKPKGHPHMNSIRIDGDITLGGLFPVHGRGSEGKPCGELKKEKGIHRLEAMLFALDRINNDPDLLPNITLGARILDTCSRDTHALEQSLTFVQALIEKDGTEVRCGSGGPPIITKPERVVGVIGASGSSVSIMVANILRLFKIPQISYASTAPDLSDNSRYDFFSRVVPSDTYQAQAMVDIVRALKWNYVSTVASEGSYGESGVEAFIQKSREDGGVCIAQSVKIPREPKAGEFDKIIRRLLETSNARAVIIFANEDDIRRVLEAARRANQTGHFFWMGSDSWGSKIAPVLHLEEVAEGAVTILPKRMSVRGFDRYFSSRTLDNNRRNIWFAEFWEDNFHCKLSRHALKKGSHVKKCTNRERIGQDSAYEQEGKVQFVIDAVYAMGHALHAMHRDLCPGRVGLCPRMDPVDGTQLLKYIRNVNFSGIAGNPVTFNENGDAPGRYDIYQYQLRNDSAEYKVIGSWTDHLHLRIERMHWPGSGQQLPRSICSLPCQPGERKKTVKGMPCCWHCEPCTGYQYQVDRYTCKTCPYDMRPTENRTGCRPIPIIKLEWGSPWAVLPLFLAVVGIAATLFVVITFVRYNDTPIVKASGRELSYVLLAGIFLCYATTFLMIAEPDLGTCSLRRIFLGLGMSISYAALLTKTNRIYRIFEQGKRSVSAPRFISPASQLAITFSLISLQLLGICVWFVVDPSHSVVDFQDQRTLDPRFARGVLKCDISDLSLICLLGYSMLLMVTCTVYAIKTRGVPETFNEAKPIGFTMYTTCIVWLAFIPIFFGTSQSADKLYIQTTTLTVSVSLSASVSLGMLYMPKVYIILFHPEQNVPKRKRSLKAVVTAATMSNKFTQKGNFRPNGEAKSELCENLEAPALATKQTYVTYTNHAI
Procedure, shortened: (§3)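 CHO cells expressing human mGlu4 and Gqi5, plated at 30,000 cells/well and grown overnight at 37 °C, 5% CO2. Cells were loaded with 1 μM Fluo-4 AM for 45 min at 37 °C in HBSS/20 mM HEPES/2.5 mM probenecid. Compounds were run as 10-point, 1:3 dilution series. After 142 s, EC20 glutamate was added; 147 s later, EC80 glutamate. Fluorescence was normalized to the maximal glutamate response. EC50 and %Glu Max were fitted by four-parameter logistic, with maximum normalized to PHCCC.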

[3] = tested on: Rattus norvegicus; test: Reversal of haloperidol-induced catalepsy in Sprague-Dawley rat assessed as decrease in latency to remove forepaws from bar at 10 mg/kg, po administered 30 mins prior to test; format: functional, organism-based
Procedure, shortened: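 Male Sprague-Dawley rats were randomized and given haloperidol 0.75 mg/kg i.p., then 60 min in home cage. Vehicle or compound (10 mg/kg) was given orally 30 min before catalepsy testing, N = 11–12 rats/group. Data analyzed by one-way ANOVA with Dunnett's test versus vehicle + haloperidol.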

[4] = target: Metabotropic glutamate receptor 4 (Rattus norvegicus) (UniProt P31423); test: Positive allosteric modulation of rat mGlu4 receptor expressed in HEK cells co-expressing GIRK1/2 assessed as increase in glutamate-induced thallium flux preincubated for 140 secs followed by glutamate addition and measured after 2.5 mins by FluoZin-2-AM dye based fluorescence assay relative to control; format: cell-based
Chain of Metabotropic glutamate receptor 4 (Rattus norvegicus) (P31423 whole entry): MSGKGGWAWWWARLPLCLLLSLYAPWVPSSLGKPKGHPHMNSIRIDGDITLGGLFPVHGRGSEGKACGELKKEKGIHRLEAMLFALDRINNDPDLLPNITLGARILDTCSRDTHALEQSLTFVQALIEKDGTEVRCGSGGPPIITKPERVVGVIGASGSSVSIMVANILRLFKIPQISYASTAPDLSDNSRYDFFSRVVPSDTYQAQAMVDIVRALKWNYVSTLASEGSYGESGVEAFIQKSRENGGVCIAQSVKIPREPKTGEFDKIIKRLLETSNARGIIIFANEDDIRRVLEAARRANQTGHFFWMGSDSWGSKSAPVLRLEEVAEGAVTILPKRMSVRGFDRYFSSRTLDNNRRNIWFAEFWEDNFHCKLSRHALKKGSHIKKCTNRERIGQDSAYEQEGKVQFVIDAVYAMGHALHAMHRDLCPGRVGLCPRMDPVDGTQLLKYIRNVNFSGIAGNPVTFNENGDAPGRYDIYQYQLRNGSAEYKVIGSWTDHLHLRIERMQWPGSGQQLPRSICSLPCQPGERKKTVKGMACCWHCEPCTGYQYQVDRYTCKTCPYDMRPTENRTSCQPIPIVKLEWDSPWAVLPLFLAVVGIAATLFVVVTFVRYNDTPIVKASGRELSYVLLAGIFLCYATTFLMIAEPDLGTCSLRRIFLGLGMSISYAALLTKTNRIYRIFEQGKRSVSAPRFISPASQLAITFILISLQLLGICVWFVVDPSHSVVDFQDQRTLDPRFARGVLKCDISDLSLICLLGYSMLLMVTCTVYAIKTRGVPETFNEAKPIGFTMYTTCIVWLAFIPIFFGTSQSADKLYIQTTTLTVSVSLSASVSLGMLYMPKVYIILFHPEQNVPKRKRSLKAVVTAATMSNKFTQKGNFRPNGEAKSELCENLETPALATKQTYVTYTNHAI
Procedure, shortened: (§4)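 HEK cells co-expressing rat mGlu4 and GIRK1/2 were loaded for 1 h at room temperature with FluoZin-2 AM (330 nM final) in HBSS/20 mM HEPES pH 7.4. Compound was incubated 140 s, then thallium buffer with or without agonist was added. Reading continued for 2.5 min at room temperature. Potency was fitted by four-parameter logistic.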

[5] = Intrinsic clearance in human liver microsomes at 1 uM preincubated for 5 mins followed by NADPH addition measured up to 45 mins by LC-MS/MS analysis; format: ADME, Microsome; conditions: read-out: CLH
Procedure, shortened: (§5)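 Intrinsic and predicted hepatic clearance derived from liver microsome incubations.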

[6] = Intrinsic clearance in rat liver microsomes at 1 uM preincubated for 5 mins followed by NADPH addition measured up to 45 mins by LC-MS/MS analysis; format: ADME, Microsome; conditions: read-out: CLH; procedure, shortened: as §5
[7] = Clearance in rat administered as iv cassette dose; format: ADME, organism-based; conditions: in vivo
Procedure, shortened: (§6)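 IV cassette in male Sprague-Dawley rats (~300 g, n = 1 per experiment), cannulated in carotid artery and jugular vein and acclimated about one week. Plasma clearance, Vss, t1/2 and MRT were derived.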

[8] = Brain to plasma partition coefficient, Kp of the compound in rat administered as iv cassette dose; format: ADME, organism-based; conditions: brain and plasma, read-out: Kp; procedure, shortened: as §1
[9] = target: T2, AhR (read out as CYP1A2 induction) (Homo sapiens, UniProt P35869); test: Activation of AhR (unknown origin) assessed as CYP1A2 induction relative to control; format: ADME; conditions: read-out: FC
T2 sequence (P35869 whole entry): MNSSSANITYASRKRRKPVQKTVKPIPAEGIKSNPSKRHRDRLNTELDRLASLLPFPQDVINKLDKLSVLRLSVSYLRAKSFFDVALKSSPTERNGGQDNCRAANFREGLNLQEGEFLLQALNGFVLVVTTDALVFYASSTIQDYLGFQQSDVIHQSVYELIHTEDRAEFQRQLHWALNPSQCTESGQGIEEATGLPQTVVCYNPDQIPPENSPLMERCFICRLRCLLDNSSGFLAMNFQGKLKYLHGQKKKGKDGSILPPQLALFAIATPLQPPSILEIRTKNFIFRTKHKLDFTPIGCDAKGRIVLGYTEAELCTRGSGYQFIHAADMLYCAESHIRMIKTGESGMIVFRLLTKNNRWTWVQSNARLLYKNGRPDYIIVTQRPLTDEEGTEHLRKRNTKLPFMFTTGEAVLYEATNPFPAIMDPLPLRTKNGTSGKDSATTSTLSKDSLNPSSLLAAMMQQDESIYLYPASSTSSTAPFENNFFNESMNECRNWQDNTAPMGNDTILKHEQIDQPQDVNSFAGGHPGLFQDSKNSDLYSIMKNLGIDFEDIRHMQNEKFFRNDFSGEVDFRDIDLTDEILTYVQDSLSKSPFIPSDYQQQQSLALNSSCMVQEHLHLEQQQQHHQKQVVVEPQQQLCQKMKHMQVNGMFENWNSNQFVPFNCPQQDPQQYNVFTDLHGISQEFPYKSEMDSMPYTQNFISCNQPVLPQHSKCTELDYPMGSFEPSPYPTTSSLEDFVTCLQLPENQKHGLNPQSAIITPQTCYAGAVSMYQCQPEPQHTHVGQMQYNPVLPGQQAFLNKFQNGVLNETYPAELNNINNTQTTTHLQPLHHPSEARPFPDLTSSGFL

[10] = target: Metabotropic glutamate receptor 4 (Rattus norvegicus, UniProt P31423); test: Positive allosteric modulation of rat mGlu4 receptor expressed in HEK cells co-expressing GIRK1/2 assessed as increase in glutamate-induced thallium flux preincubated for 140 secs followed by glutamate addition and measured after 2.5 mins by FluoZin-2-AM dye based fluorescence assay; format: cell-based; procedure, shortened: as §4
Chain of Metabotropic glutamate receptor 4 (Rattus norvegicus, UniProt P31423) (P31423 whole entry): as the sequence (P31423 whole entry) above

[11] = target: T3, Cytochrome P450 1A2 (Homo sapiens, UniProt P05177); test: Inhibition of CYP1A2 in human liver microsomes using phenacetin as substrate preincubated for 15 mins followed by substrate addition and measured after 8 mins by LC-MS/MS analysis; format: ADME
T3 sequence (P05177 whole entry): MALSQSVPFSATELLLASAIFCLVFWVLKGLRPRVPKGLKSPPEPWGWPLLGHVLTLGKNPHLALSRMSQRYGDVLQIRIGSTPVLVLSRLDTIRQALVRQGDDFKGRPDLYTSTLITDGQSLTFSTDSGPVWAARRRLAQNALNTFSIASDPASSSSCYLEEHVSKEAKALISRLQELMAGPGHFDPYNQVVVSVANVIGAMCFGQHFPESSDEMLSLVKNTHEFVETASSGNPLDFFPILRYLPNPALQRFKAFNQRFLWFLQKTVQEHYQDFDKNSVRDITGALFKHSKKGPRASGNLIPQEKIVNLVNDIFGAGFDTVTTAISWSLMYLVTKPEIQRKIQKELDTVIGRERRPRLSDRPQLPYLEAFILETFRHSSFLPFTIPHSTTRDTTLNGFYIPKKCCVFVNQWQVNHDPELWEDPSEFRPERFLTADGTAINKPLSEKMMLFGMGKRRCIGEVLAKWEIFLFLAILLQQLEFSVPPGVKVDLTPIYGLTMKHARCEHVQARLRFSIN
Procedure, shortened: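 IC50 for CYP1A2 inhibition determined in human liver microsomes using specific probe substrate-metabolite pairs.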

[12] = Fraction unbound in human plasma after 4 hrs by equilibrium dialysis method; format: ADME, cell-free
[13] = AUC in rat at 15 mg/kg, po qd for 4 days measured on day 4 post dose; conditions: in vivo
[14] = Cmax in rat at 15 mg/kg, po qd for 4 days measured on day 4 post dose; conditions: in vivo
[15] = Unbound drug level in brain of Sprague-Dawley rat model of haloperidol-induced catalepsy at 10 mg/kg, po; format: ADME, organism-based; conditions: in vivo
Procedure, shortened: (§7)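 Male Sprague-Dawley rats given haloperidol 0.75 mg/kg i.p., then returned to cages for 60 min. Compound 10 mg/kg was dosed orally 30 min before catalepsy testing. Plasma, brain and CSF were then assayed, and free levels reported.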

[16] = Drug uptake in cerebrospinal fluid of Sprague-Dawley rat model of haloperidol-induced catalepsy at 10 mg/kg, po; format: ADME, organism-based; conditions: in vivo, read-out: Drug uptake; procedure, shortened: as §7
[17] = AUC in rat at 15 mg/kg, po qd for 4 days measured on day 1 post dose; conditions: in vivo
[18] = Half life in rat administered as iv cassette dose; format: ADME, organism-based; conditions: in vivo; procedure, shortened: as §6
[19] = Unbound plasma concentration in Sprague-Dawley rat model of haloperidol-induced catalepsy at 10 mg/kg, po; format: ADME, organism-based; conditions: in vivo; procedure, shortened: as §7
[20] = Cmax in rat at 15 mg/kg, po qd for 4 days measured on day 1 post dose; conditions: in vivo
[21] = Drug uptake in rat brain administered as iv cassette dose; format: ADME, organism-based; conditions: in vivo; procedure, shortened: as §1
[22] = target: T1, Metabotropic glutamate receptor 4; test: as §2, with “measured” for “subsequent EC80 glutamate addition”, “assay relative to control” for “assay”; format: functional, cell-based; procedure, shortened: as §3
[23] = Plasma concentration in Sprague-Dawley rat model of haloperidol-induced catalepsy at 10 mg/kg, po; format: ADME, organism-based; conditions: in vivo; procedure, shortened: as §7
[24] = Drug uptake in brain of Sprague-Dawley rat model of haloperidol-induced catalepsy at 10 mg/kg, po; format: ADME, organism-based; conditions: in vivo, read-out: Drug uptake; procedure, shortened: as §7
[25] = Fraction unbound in rat plasma after 4 hrs by equilibrium dialysis method; format: ADME, cell-free

- Cp [1]: 0.0605 µg/mL
- EC50 [2]: 0.86 µM
- %max [4]: 98.7%
- CLint scaled at 1 µM [5]: 0.432 L/h/kg
- CLint scaled at 1 µM [6]: 3.75 L/h/kg
- clearance [7]: 2.27 L/h/kg
- Kp [8]: 4.7
- fold induction [9]: 6.4
- EC50 [10]: 0.501 µM
- IC50 [11]: 3.2 µM
- fraction unbound at 4 h [12]: 0.023
- AUC at 96 h [13]: 0.69 µg·h/mL
- Cmax [14]: 0.0628 µg/mL
- AUC at 96 h [17]: 0.624 µg·h/mL
- half-life [18]: 1.46 h
- Cmax [20]: 0.0863 µg/mL
- Drug uptake [21]: 285 ng/g
- %max [22]: 83.5%
- fraction unbound at 4 h [25]: 0.023
Compound: CC(C)(C)Cc1noc2cc(Nc3n[nH]c4nccnc34)ccc12
- Activity [3]: Active
- Drug uptake(free) [15]: 5.8 nM
- concentration [16]: 0.627 µM
- Cp(f) [19]: 0.0112 µM
- concentration [23]: 0.45 µM
- concentration [24]: 0.958 µM
